# Published values collected from several papers.
# Compare with care: the assays were run in different laboratories.
# Target: Dual specificity tyrosine-phosphorylation-regulated kinase 1B (DYRK1B, Homo sapiens, UniProt Q9Y463)
SMILES,test,setting,endpoint,result
COc1cc2ncnc(Nc3ccc(Oc4ccccc4)cc3C)c2cc1OC,"enzyme activity, inhibitor",1 µM,inhibition,0%
CSc1cccnc1N1CCN(Cc2nc3ccccc3[nH]2)CC1,"cell-free assay, competition with immobilised ligand",1 µM,remaining binding,91%
CS(=O)(=O)Nc1cccc(-c2csc(NC(=O)CSc3nc4nccnc4c(=O)n3CCc3ccccc3)n2)c1,"enzyme activity, inhibitor",10 µM,inhibition,0%
CCC(=N\O)/C(C)=C/c1ccc(F)cc1,"cell-free assay, competition with immobilised ligand",1 µM,remaining binding,57%
Cc1ccc(NC(=O)c2ccc(C)c(C(F)(F)F)c2)cc1C#Cc1nn(C2CCC(O)CC2)c2ncnc(N)c12 (stereo not drawn),cell-free assay,10 µM,remaining signal,92%
O=C(O)c1ccc2c(c1)nc(Nc1cccc(F)c1)c1ncncc12,"enzyme activity, inhibitor, radiometric",1 µM,remaining activity,30%
Cn1cncc1C1=CN(c2ncnc3[nH]cnc23)CCS1,"enzyme activity, inhibitor, radiometric",2 µM,inhibition,95.3%
O=C(O)c1ccc2c(c1)nc(Nc1ccccc1)c1ncncc12,"enzyme activity, inhibitor, radiometric",1 µM,remaining activity,62%
Cc1cc(NC(=O)c2cccc3cc(-c4cccc5[nH]nc(N)c45)ccc23)ccc1F,"enzyme activity, inhibitor",0.1 µM,activity vs control,95%
C[C@@H](c1cccc(C#N)c1)n1cc(Cl)cc(C(N)=O)c1=N,"cell-free assay, competition with immobilised ligand",1 µM,remaining binding,37%
COc1cccc(CCNc2nc3cc(C(=O)O)ccc3c3cncnc23)c1,"enzyme activity, inhibitor, radiometric",1 µM,remaining activity,112%
O=C1NC(c2ccccn2)Sc2ccccc21 (stereo not drawn),"cell-free assay, competition with immobilised ligand",1 µM,remaining binding,100%
O=C(O)c1ccc2c(c1)nc(NCCc1cccc(F)c1)c1ncncc12,"enzyme activity, inhibitor, radiometric",1 µM,remaining activity,117%
CN(C)C(=O)Cn1cc(-c2nc([C@@](C)(c3ccc(-c4cnc(N)nc4)cc3)C3CC3)no2)cn1,"cell-free assay, competition with immobilised ligand",1 µM,remaining binding,98%
COc1cccc(CCNc2nc3cc(C(=O)O)ccc3c3cnccc23)c1,"enzyme activity, inhibitor, radiometric",1 µM,remaining activity,123%
